# Results: PubChem BioAssay
# The source made the active and inactive calls.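 Rule for the calls, unless noted: active = NADPH fluorescence slope more negative than the mean of all samples by about 3 SD, 99.7% confidence; inactive = the rest.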
# Legend:
# [1] = inhibitors of TNFa-induced NFkB p65 translocation, primary screen, imaging, HUVEC, MLSMR starter and 10KST1 sets (AID 438;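 active = inhibition above 20% together with a positive visual image hit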;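 note: compound added about 3h40 before a 20 min TNFalpha stimulation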;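 for inhibition: signal is the nuclear over cytoplasmic p65 intensity ratio per well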); conditions: HUVEC TNFa-induced p65 nuclear translocation; cell count: measured here: nuclei count (cytotoxicity indicator), at 2.08 µM; inhibition: at 2 µM, stronger effect = higher value, 0% TNFa-plus-vehicle, 100% no-TNFa wells
# [2] = endothelial E-selectin expression blockers – imaging, HUVEC, immunofluorescence, MLSMR starter and 10KST1 sets, primary screen (AID 487;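 active = visually confirmed hit in the image check and inhibition above 20%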;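 for inhibition: signal is fraction of cell area covered by stained E-selectin grains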;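 for nuclei count: 100% = median nuclei count of all wells on the same plate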); conditions: HUVEC TNFalpha-induced E-selectin immunofluorescence imaging, at 2 µM; inhibition: stronger effect = higher value; nuclei count: measured here: cell number, toxicity
# [3] = Primary imaging screen for DUSP6 inhibitors that restore phospho-Erk in transfected HeLa cells, chemical complementation (AID 609;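 active = compounds giving at least 50% inhibition in the cell-based MKP-3 phosphatase rescue imaging test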;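 for inhibition: phospho-Erk level distribution per well compared with pooled transfected vehicle control wells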); conditions: HeLa MKP-3 transfected, phospho-Erk imaging KS statistic, at 10 µM, cells stimulated with TPA for 15 min
# [4] = target: Dual specificity protein phosphatase 6 (Homo sapiens) (UniProt Q16828); test: as above; conditions: HeLa MKP-3 transfected, phospho-Erk imaging KS statistic; at 10 µM; stronger effect = higher value; cells stimulated with TPA for 15 min
# [5] = target: Voltage-gated potassium channel subunit beta-2 (Rattus norvegicus) (UniProt P62483); test: inhibitors of rat Kvbeta2 reductase activity – biochemical, NADPH fluorescence, primary screen (AID 622;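 active = fluorescence slope higher than the sample average by over 3 SD, cut at about -0.22 in these data, passing the limit was not always enough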;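 note: slope of raw intensity against log time taken from 70 to 1610 s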); conditions: recombinant KvBeta, 4-cyanobenzaldehyde reduction, at 10 µM, stronger effect = higher value
# [6] = target: Voltage-gated potassium channel subunit beta-2 (Rattus norvegicus) (UniProt P62483); test: enhancers of rat Kvbeta2 NADPH turnover – biochemical, NADPH fluorescence, primary screen (AID 623); conditions: Recombinant KvBeta, NADPH fluorescence decrease slope, 10 min; at 10 µM; stronger effect = lower value;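 note: fluorescence intensity change per second fitted from 20 to 320 s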
# [7] = target: Muscarinic acetylcholine receptor M4 (Homo sapiens) (UniProt P08173); test: M4-linked GIRK flux change, two-sided – cell-based, HEK293 M4/GIRK, thallium flux, BTC-AM, M4 allosteric agonist project, primary screen (AID 625;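 active = fluorescence slope after compound addition differing from the mean of all tested samples at 99.7% confidence, mostly higher but some lower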;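 note: thallium influx through GIRK channels coupled to M4 in HEK293 cells with BTC-AM dye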); conditions: at 10 µM, actives lie on both sides
# How it was run: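 Material – HEK293 cells with M4 receptor and GIRK channels · Buffer or medium – pH 7.3 thallium assay buffer · Doses – one dose, 10 µM final · Timing – cells overnight at 37 °C, BTC-AM loading 1 h, reads 2 min total · Measured by – kinetic fluorescence with BTC-AM dye · Controls – carbachol and DMSO controls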
# [8] = inhibitors of larval lipid processing in zebrafish, primary screen, whole organism, PED6 fluorescence, gall bladder and intestine (AID 686;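 active = a full or partial loss of lipid-probe fluorescence in the fish gall bladder, intestine or both, judged by eye; inactive = no fluorescence loss, or compound toxic to the fish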;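 note: larvae 5 to 7 days old with five fish per well; signal comes from phospholipase A2 cleavage of quenched PED6 carried via bile; overnight exposure to compound and PED6 before scoring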); conditions: Zebrafish larvae PED6 lipid processing, fluorescence scoring; screened at 20 µM (by protocol)
# How it was run: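 system = live zebrafish larvae aged 5-7 days, whole organism | probe or stimulus = ingested quenched lipid PED6 at 100 nM | doses = 20 µM single dose | timing = overnight exposure | detection = fluorescence microscopy with visual scoring of gall bladder and intestine | read-out = visual per-well fluorescence inhibition score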
# [9] = loss of swimming-algae plug formation – whole organism, Chlamydomonas reinhardtii, WT vs cilia-less mutant, absorbance, 96-well, primary screen (AID 463189;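 active = inhibition at or above 50% relative to wild type and mutant plate controls; inactive = inhibition below 50%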;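 note: 0% = wild type cc124 cells in DMSO and 100% = ciliumless bld1 mutant cells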); conditions: Chlamydomonas reinhardtii gravitaxis, OD600 absorbance, 2 days; at 10 µM; stronger effect = higher value
# [10] = measured here: cell density z-score
# [11] = measured here: nuclear c-Myc green intensity z-score
# [12] = measured here: nuclear pErk red intensity z-score, stronger effect = higher value
# Dual specificity protein phosphatase 6 (Homo sapiens), sequence (Q16828 whole entry, looked up): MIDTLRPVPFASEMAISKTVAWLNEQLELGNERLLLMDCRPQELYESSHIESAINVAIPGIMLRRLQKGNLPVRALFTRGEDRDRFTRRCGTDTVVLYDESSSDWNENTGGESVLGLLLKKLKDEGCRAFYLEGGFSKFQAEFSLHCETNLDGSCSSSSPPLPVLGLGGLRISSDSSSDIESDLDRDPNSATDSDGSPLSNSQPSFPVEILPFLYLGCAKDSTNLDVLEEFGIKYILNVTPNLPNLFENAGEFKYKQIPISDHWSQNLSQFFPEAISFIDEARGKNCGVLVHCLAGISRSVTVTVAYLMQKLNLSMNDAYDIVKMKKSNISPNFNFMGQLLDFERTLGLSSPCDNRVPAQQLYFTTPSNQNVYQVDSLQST
# Voltage-gated potassium channel subunit beta-2 (Rattus norvegicus), sequence (P62483 whole entry, looked up): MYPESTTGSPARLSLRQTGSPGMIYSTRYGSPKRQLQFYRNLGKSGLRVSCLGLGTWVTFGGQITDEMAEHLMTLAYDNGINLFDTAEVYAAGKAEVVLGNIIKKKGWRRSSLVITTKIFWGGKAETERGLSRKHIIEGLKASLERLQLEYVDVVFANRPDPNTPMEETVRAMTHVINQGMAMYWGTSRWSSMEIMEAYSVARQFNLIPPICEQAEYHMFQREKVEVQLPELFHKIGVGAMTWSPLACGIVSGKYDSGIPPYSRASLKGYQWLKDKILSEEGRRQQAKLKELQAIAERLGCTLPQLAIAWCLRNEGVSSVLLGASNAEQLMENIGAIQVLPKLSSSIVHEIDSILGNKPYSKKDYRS
# Muscarinic acetylcholine receptor M4 (Homo sapiens), sequence (P08173 whole entry, looked up): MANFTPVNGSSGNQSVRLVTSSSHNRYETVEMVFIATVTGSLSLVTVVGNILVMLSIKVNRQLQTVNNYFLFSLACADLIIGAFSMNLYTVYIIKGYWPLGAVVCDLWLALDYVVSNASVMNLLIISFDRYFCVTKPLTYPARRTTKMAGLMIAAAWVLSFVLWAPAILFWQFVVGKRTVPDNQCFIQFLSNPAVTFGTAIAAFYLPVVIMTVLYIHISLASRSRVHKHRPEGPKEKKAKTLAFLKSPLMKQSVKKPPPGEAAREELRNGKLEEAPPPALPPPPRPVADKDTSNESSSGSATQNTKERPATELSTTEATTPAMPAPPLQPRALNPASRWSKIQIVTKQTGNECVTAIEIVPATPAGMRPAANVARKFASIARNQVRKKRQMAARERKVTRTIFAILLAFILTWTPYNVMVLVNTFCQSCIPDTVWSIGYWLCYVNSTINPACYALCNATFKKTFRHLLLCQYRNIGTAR
Compound,cell count [1],inhibition [1],inhibition [2],nuclei count [2] [%],"z-score [3, 10]","z-score [3, 11]","z-score [3, 12]",inhibition [4],fluorescence slope [5],NADPH fluorescence slope [6],fluorescence slope [7],outcome [8],inhibition [9]
CCCc1nc(N2CCCC2)c(C#N)c2c1CCCC2,605,-1.2% (inactive),-118% (inactive),141,-1.08,0.0644,-0.444,-5.81% (inactive),-0.448 (inactive),-9.6e-05 (inactive),0.00554 (inactive),inactive,4.3% (inactive)
COC(=O)/C=c1/s/c(=C(/C#N)C(=O)N2CCCCC2)n(-c2ccccc2)c1=O,585,-0.7% (inactive),-20.5% (inactive),90.8,-0.699,0.059,0.258,-5.81% (inactive),-0.546 (inactive),-1.7e-05 (inactive),0.00519 (inactive),inactive,15.4% (inactive)
CC(=O)CCn1c(=O)n(CCC(C)=O)c(=O)n(CCC(C)=O)c1=O,352,-1.6% (inactive),-7% (inactive),97.7,-1.19,2.07,-0.0971,5.42% (inactive),-0.512 (inactive),-4.3e-05 (inactive),0.00631 (inactive),inactive,-14.3% (inactive)
C/C(=N\O)C(=O)NCCCn1ccnc1,636,-10.8% (inactive),26.6% (inactive),94.5,-0.252,0.0271,0.47,-0.233% (inactive),-0.478 (inactive),-0.000143 (inactive),0.00635 (inactive),inactive,-9.7% (inactive)
CCN(CC)CCN1C(=O)C(=O)/C(=C(/O)c2c(C)[nH]c(C(=O)OC)c2C)C1c1cccc(OC)c1 (configuration not stated),699,-1% (inactive),-150% (inactive),188,-0.637,-0.455,-0.673,13.2% (inactive),-0.445 (inactive),-7.9e-05 (inactive),0.0061 (inactive),inactive,16.5% (inactive)
CCN(CC)C(=O)C1CCN(c2ncnc3c2cnn3-c2ccc(C)cc2C)CC1,622,-8.2% (inactive),-52.3% (inactive),178,1.38,-1.28,0.399,11.4% (inactive),-0.416 (inactive),-4.9e-05 (inactive),0.00727 (inactive),inactive,27.9% (inactive)
CCN(CC)CCN1C(=O)C(=O)/C(=C(/O)c2c(C)[nH]c(C(=O)OC)c2C)C1c1ccc(OC)cc1 (configuration not stated),733,-1.5% (inactive),-75.7% (inactive),194,-0.146,-0.0149,0.967,0.671% (inactive),-0.449 (inactive),-4e-05 (inactive),0.00528 (inactive),inactive,18.4% (inactive)
C[N+]1(CCNC(=O)/C=N/O)CCCCC1,468,-0.1% (inactive),-76.5% (inactive),147,-1.04,0.313,0.488,-0.624% (inactive),-0.42 (inactive),-2.5e-05 (inactive),0.00534 (inactive),inactive,13.4% (inactive)
COc1ccc(/C(O)=C2/C(=O)C(=O)N(CCN3CCOCC3)C2c2cccnc2)cc1OC (configuration not stated),364,-4.2% (inactive),-126% (inactive),151,-0.575,1.61,-0.594,11.9% (inactive),-0.486 (inactive),-4.1e-05 (inactive),0.00405 (inactive),inactive,-1.91% (inactive)
CC(=O)N1CCN(C2c3cccc4cccc(c34)C2NS(=O)(=O)c2ccccc2)CC1 (configuration not stated),507,-0.3% (inactive),-19.2% (inactive),101,1.9,-1.56,-0.633,33.3% (inactive),-0.462 (inactive),-4.4e-05 (inactive),0.00522 (inactive),inactive,30.1% (inactive)
COCc1[nH]nc2c1C(c1ccc(OC)cc1)C(C#N)=C(N)O2 (configuration not stated),664,-8.1% (inactive),0.4% (inactive),142,-1.64,0.0391,-2.4,-4.27% (inactive),-0.477 (inactive),-6e-05 (inactive),0.006 (inactive),inactive,0.628% (inactive)
Cc1cccc(-n2ncc3c(NCc4ccco4)ncnc32)c1,648,-12.5% (inactive),-84.2% (inactive),165,0.86,-0.2,-0.239,11.4% (inactive),-0.385 (inactive),-4.7e-05 (inactive),0.00641 (inactive),inactive,2.88% (inactive)
O=C1C2ON(c3ccccc3)C(c3cccnc3)C2C(=O)N1Cc1ccccc1 (configuration not stated),620,-11% (inactive),-48.8% (inactive),177,0.802,0.656,-1.11,2.71% (inactive),-0.512 (inactive),-5.7e-05 (inactive),0.00545 (inactive),inactive,-1.68% (inactive)
CCOC(=O)NC(Nc1sc2c(c1C(N)=O)CCCC2)(C(=O)OCC)C(F)(F)F (configuration not stated),707,-5.7% (inactive),-51.4% (inactive),144,0.203,-0.663,1.92,16.5% (inactive),-0.448 (inactive),-1.9e-05 (inactive),0.00659 (inactive),inactive,1.44% (inactive)
